Screening data as filed in PubChem.
STK33 inh: inhibitors of purified STK33 kinase, primary screen, biochemical, ADP-Glo luminescence, homogeneous, cell-free; inhibition, % at 10 µM; 320,000 tested, 0.073% active; Serine/threonine-protein kinase 33 (Homo sapiens), Q9BYT3; MBP phosphorylation;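 active = inhibition at or above 25%, using the most active replicate where run in duplicate; inactive = inhibition below 25%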
CDK5 p35 inh: inhibitors of human CDK5/p35 kinase, primary screen, biochemical, single concentration | Recombinant CDK5/p35, ADP-Glo luminescence, 60 min | inhibition, % at 10 µM | 330,000 tested, 0.01% active | AID 488839, 2010;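 active = highest replicate inhibition of at least 50% and at least 75% of replicates reaching 50%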;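 note: plate controls were DMSO neutral control for no effect and GW8510 at 10 µM for full effect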
Target sequence (Q00535 whole entry, looked up): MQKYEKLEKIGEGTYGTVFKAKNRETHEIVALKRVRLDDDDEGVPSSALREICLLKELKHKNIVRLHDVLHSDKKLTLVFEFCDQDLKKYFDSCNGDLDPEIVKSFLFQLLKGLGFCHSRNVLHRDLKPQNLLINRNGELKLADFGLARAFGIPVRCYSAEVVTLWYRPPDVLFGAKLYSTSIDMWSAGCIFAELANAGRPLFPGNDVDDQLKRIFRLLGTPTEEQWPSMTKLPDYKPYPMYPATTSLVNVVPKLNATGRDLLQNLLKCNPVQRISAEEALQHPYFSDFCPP
Target sequence (Q15078 whole entry, looked up): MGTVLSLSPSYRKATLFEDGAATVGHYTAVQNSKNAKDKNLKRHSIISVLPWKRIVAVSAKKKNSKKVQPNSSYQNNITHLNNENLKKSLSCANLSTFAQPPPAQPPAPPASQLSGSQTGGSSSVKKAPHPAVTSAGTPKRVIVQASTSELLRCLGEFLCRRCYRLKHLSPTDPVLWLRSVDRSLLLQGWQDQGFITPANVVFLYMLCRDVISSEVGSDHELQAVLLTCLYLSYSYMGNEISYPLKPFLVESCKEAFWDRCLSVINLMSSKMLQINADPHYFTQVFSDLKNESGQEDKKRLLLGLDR
GSK3beta inhib: human GSK3beta kinase inhibitors, primary screen, biochemical, cell-free homogeneous, HTS; Glycogen synthase kinase-3 beta (Homo sapiens), P49841; GST-GSK3beta kinase, ADP-Glo luminescence, 60 min; active compounds read low; activity score (negative = inhibition), % at 10 µM; 300,000 tested, 0.038% active;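 active = more than half of replicate wells score below -50%, meaning over 50% inhibition versus plate controls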;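 note: 0% = median DMSO wells and -100% = median GW8510 positive control wells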
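Assay system: GST-tagged human GSK3beta kinase, cell-free; Input: 1.6 ng GSK3beta; Medium: Tris/MgCl2 kinase buffer; Timing: 60 min enzyme reaction, room temperature; Signal: ADP-Glo luminescence quantifying ADP generated by kinase; Evaluation: score relative to plate controls; Benchmarks: DMSO neutral wells and GW8510 at 20 µM as positive.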
GSK3 alpha inh: blockers of GSK3A enzyme activity – biochemical, luminescence, cell-free homogeneous, HTS, primary screen. inhibition, % at 10 µM. GSK-3 alpha kinase, ADP-Glo luminescence, 60 min. Glycogen synthase kinase-3 alpha (Homo sapiens), P49840. 320,000 tested, 0.1% active. AID 2650, 2010;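 active = more than half of replicates show inhibition above 20%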;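 note: GST-tagged GSK-3 alpha with peptide substrate and 25 µM ATP; 0% = DMSO neutral wells and 100% = GW8510 positive control wells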
Starred values were filed as active, the others as inactive; / = no result given. This is a sample that favours compounds with a hit; in the whole collection about 0.16% have one here.

SMILES	STK33 inh	CDK5 p35 inh	GSK3beta inhib	GSK3 alpha inh
CC1Cc2cc(/C(O)=C3/C(=O)C(=O)N(CCN4CCOCC4)C3c3ccc([N+](=O)[O-])cc3)ccc2O1 (centres undefined)	1	1	1	0
O=c1c(O)c(-c2ccc(O)c(O)c2)oc2cc(O)cc(O)c12	38*	-3	-45	57*
COc1ccccc1Nc1nc(NCCO)nc(N)c1[N+](=O)[O-]	2	/	-27	60*
COC(=O)c1c(NC(=O)CN2C(=O)NC3(CCC(C)CC3)C2=O)sc2c1CCC2 (centres undefined)	0	-1	/	-1
O=C(O)C(Oc1ccc(Cl)cc1)c1ccc(Cl)cc1 (centres undefined)	/	1	/	/
COc1ccccc1-n1c(C)c(C(C)=O)c2cc(O)ccc21	-1	2	0	2
C=CCNc1nc(N)c([N+](=O)[O-])c(NCCO)n1	-1	4	-18	-3
CC1CCCCC12NC(=O)N(CC(=O)Nc1sc3c(c1C(N)=O)CCC3)C2=O (centres undefined)	0	-2	-3	58*
COc1ccc2c(c1O)C(=O)c1ccccc1C2=O	0	/	5	-1
O=c1c(/C=N/O)c(Nc2ccccc2)nc2ccccn12	57*	-1	2	2
COC(=O)Nc1nnc(CCc2ccccc2)s1	1	-1	-1	-1
Nc1c(O)ccc2c1C(=O)c1ccccc1C2=O	35*	/	-13	30
Cc1[nH]nc2c1C(c1cccs1)C1=C(CCCC1=O)N2 (centres undefined)	8	4	-50*	70*
COc1c(F)cc2[nH]c3c(c2c1F)CCNC3=O	8	2	-2	5
O=C(O)CCC1c2cc3c4cc2OC2Oc5cc6c(cc51)C(CCC(=O)O)c1cc5c7cc1OC(O6)c1cc6cc(c1)Oc1cc(cc(C(=O)O)c1)Oc1cc8cc(c1)C(Oc1cc(c(cc1C5CCC(=O)O)C3CCC(=O)O)OC(O4)c1cc(cc(c1)Oc1cc(cc(C(=O)O)c1)O8)Oc1cc(cc(C(=O)O)c1)Oc1cc(cc2c1)Oc1cc(cc(C(=O)O)c1)O6)O7 (centres undefined)	30*	/	2	-305
COc1ccc(C(=O)O/N=C(\C)c2nccs2)cc1	5	6	-7	1
COc1ccc(Nc2nc(N)c(C(=O)c3ccc(OC)cc3)s2)cc1	4	15	-65*	77*
CN1CCN(C=NC2=NN(c3cccc(C(F)(F)F)c3)CC2)CC1	30*	-2	0	0
Cc1ccc(C(=O)Nc2ccc(F)cc2)cc1NC1=NC2CS(=O)(=O)CC2S1 (centres undefined)	-1	-1	2	0
COc1ccc(C(=O)O/N=C(/C)c2cccs2)cc1	46*	40	-37	32
O=c1c2c3c(sc2n2c(=S)[nH]nc2n1-c1ccccc1)CCC3	1	-4	-6	15
CC(C(=O)Nc1ccccc1F)N1CCN(S(=O)(=O)c2ccc(C(F)(F)F)cc2)CC1 (centres undefined)	/	0	/	/
CCOC(=O)C1(Cc2cccc(Cl)c2)CCCN(C(=O)CCN2CCCC2=O)C1 (centres undefined)	-2	-1	2	0
O=C(Nc1ccccc1C(=O)O)c1cccc(C(=O)Nc2ccccc2C(=O)O)c1	57*	-1	5	-5
Nc1nc(NC2CCCCC2)nc(NCCO)c1[N+](=O)[O-]	3	1	-58*	86*
SMILES	STK33 inh	CDK5 p35 inh	GSK3beta inhib	GSK3 alpha inh
COc1ccc(C(=O)c2sc(Nc3ccccc3)nc2C)cc1	2	-1	0	4
COc1ccccc1Nc1nc(NCCC(C)C)nc(N)c1[N+](=O)[O-]	-4	/	-13	16
c1ccc(CNc2ncnc3scc(-c4cccs4)c23)nc1	11	-4	-37	57*
O=C(Nc1nccs1)c1ccc(N2CCOCC2)c([N+](=O)[O-])c1	26*	1	-8	4
CCc1nnc(NC(=O)c2cccc(OC)c2)s1	0	0	0	1
CCNC(=O)c1cc(S(=O)(=O)N2CCSCC2)ccc1OC	-1	-3	3	-1
COc1ccc(Nc2nc(N)c(C(=O)c3ccc(F)cc3)s2)cc1	3	6	-45	62*
O=C(O)c1cc(-c2ccc(/C=N/Nc3ccc([N+](=O)[O-])cn3)o2)ccc1Cl	/	7	-63*	/
COC(=O)Nc1nnc(Cc2ccccc2)s1	26*	2	-23	0
CC(C)(C)C(=O)c1sc(Nc2ccccc2)nc1N	2	30	-64*	82*
Cc1nc2ccccc2n2c(-c3ccccc3)c3c(=O)n(C)c(=O)n(C)c3c12	-2	0	0	59*
